Columns and labels:
[1] = The amount of iron absorbed by the treated animals at postdrug dosage of 300(umol/kg) (route per oral)using 40% cremophore as vehical in Cebus monkeys; assay type: functional
Outline: (§1)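 Iron-overloaded Cebus monkeys were kept in metabolic cages on a low-iron liquid diet starting 7 days before dosing, fed by body weight with intake monitored, and fasted 24 h before dosing. They were sedated with ketamine (7–10 mg/kg im) plus scopolamine (0.04–0.07 mg/kg im). Urine and feces were collected every 24 h over days 1–3 and iron measured by flame AA. Iron balance = dietary intake − (urinary + fecal iron).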

[2] = The amount of iron absorbed by the treated animals at postdrug dosage of 300(umol/kg) (route sub cutaneous) using 40% cremophore as vehical in Cebus monkeys; assay type: functional; outline: as §1
[3] = The amount of iron absorbed by the untreated over a period of 3 days animals at prodrug dosage of 300(umol/kg) (route per oral)using 40% cremophore as vehical in Cebus monkeys; assay type: functional
Outline: (§2)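 Baseline period in iron-overloaded Cebus monkeys housed in metabolic cages on a low-iron liquid diet begun 7 days before dosing, fed by body weight with intake monitored. Iron intake and output were measured over the 3 days before drug administration (day −2 to day 0). Urine and feces were collected at 24-h intervals and iron determined by flame atomic absorption. Net balance = intake − (urinary + fecal iron).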

[4] = The amount of iron absorbed by the untreated over a period of 3 days animals at prodrug dosage of 300(umol/kg) (route sub cutaneous) using 40% cremophore as vehical in Cebus monkeys; assay type: functional; outline: as §2
[5] = The amount of iron absorbed by the treated animals at postdrug dosage of 150(umol/kg) (route sc)using distill water as vehical; assay type: functional, Cercopithecidae; outline: as §1
[6] = The amount of iron absorbed by the untreated over a period of 3 days animals at prodrug dosage of 150(umol/kg) (route sc)using distill water as vehical; assay type: functional, Cercopithecidae; outline: as §2
[7] = The amount of iron absorbed by the treated animals at postdrug dosage of 150(umol/kg) (route per oral)using 40% cremophore as vehical in Cebus monkeys; assay type: functional; outline: as §1
[8] = The amount of iron absorbed by the untreated over a period of 3 days animals at prodrug dosage of 150(umol/kg) (route per oral)using 40% cremophore as vehical in Cebus monkeys; assay type: functional; outline: as §2

Compound | Postdrug [1] [µg/kg] | Postdrug [2] [µg/kg] | Predrug [3] [µg/kg] | Predrug [4] [µg/kg] | Postdrug [5] [µg/kg] | Predrug [6] [µg/kg] | Postdrug [7] [µg/kg] | Predrug [8] [µg/kg]
O=C(O)[C@@H]1CSC(c2cc3ccccc3cc2O)=N1 | 49 | 120 | 118 | 80 | – | – | – | –
O=C(O)[C@H]1CSC(c2c(O)ccc3ccccc23)=N1 | 381 | – | 358 | – | – | – | – | –
O=C(O)[C@@H]1CSC(c2c(O)ccc3ccccc23)=N1 | 63 | -9 | 54 | 26 | – | – | – | –
O=C(O)[C@H]1CSC(c2cc3ccccc3cc2O)=N1 | -162 | 156 | 25 | 164 | – | – | – | –
CC(=O)N(O)CCCCCNC(=O)CCC(=O)N(O)CCCCCNC(=O)CCC(=O)N(O)CCCCCN [DEFEROXAMINE] | – | – | – | – | 245 | 217 | – | –
C[C@]1(C(=O)O)CSC(c2ncccc2O)=N1 [DESFERRITHIOCIN] | – | – | – | – | – | – | -500 | 230

Source: ChEMBL document CHEMBL1129547, “Synthesis and biological evaluation of naphthyldesferrithiocin iron chelators” (1996)
